In ChEMBL document CHEMBL1121519, “Basic antiinflammatory compounds. N,N',N''-Trisubstituted guanidines” (J Med Chem, 1980):

How the values were obtained:
[1] = Lethal dose in mice(peroral administration); assay type: toxicity, organism-based; conditions: mouse, in vivo, po
In short: (§1)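 Median lethal dose found after oral dosing of mice, four mice per dose level, and calculated by the Litchfield–Wilcoxon method.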

[2] = Lethal dose in mice determined by Litchfield and Wilcoxon methods after peroral administration.; assay type: toxicity, organism-based; conditions: mouse, in vivo, po; in short: as §1
[3] = Inhibitory concentration against PG synthetase; assay type: functional
[4] = molecular target: T1, Cyclooxygenase (Bos taurus) (UniProt O62664+O62698); test: Inhibition of prostaglandin synthetase in bovine seminal vesicle microsomes using Beckman liquid scintillation counter at 10 e-5 M; conditions: Microsome
Rattus norvegicus [5] = test: Effective dose against carrageenan edema(peroral administration); assay type: functional; conditions: po
In short: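 Sprague-Dawley rats fasted 18 h, dosed orally in 0.5% carboxymethylcellulose suspension 1 h before 0.1 mL of 1% carrageenan into right hind paw plantar tissue. Paw swelling in treated versus control rats measured 3 h post-carrageenan by mercury-displacement plethysmometry; ED50 given in mg/kg po.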

Rattus norvegicus [6] = test: Effective dose against gastroulcerogenic activity (peroral administration); assay type: functional; conditions: po
In short: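 Groups of six Sprague-Dawley rats given oral doses once daily for 3 days; inner stomach surface examined for lesions 24 h after last dose. ED50 is the dose giving macroscopically visible lesions in 50% of rats.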

Rattus norvegicus [7] = test: Effective dose against nystatin edema(peroral administration); assay type: functional; conditions: po
Rattus norvegicus [8] = test: Effective dose against analgesic activity (peroral administration); assay type: functional; conditions: po
[9] = Toxic score (3) was measured as lethal dose in orally administered mice; assay type: toxicity, organism-based; conditions: mouse, in vivo, po
In short: (§2)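 Score derived from mouse oral LD50 (Litchfield–Wilcoxon, four mice per dose), in mg/kg: >1000 = 3; 500-1000 = 2; <500 = 1.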

[10] = Lethal dose in rats(peroral administration); assay type: toxicity, organism-based; conditions: rat, in vivo, po
Rattus norvegicus [11] = test: Minimum effective dose against adjuvant arthritis on administration); assay type: functional; conditions: read-out: MED
In short: (§3)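 Female Lewis rats given adjuvant arthritis by plantar M. butyricum in mineral oil. Oral daily dosing either from adjuvant day to day 28 (continuous), day 16 to day 28 (therapeutic), or day 5 pre- to day 5 postadjuvant (prophylactic). MED: lowest dose producing significant (p < 0.05) inhibition of noninjected paw swelling on day 28, by plethysmometry.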

Rattus norvegicus [12] = test: Minimum effective dose against adjuvant arthritis on prophylactic dosing (peroral administration); assay type: functional; conditions: po, read-out: MED; in short: as §3
Rattus norvegicus [13] = test: Minimum effective dose against adjuvant arthritis on therapeutic dosing (peroral administration); assay type: functional; conditions: po, read-out: MED; in short: as §3
Rattus norvegicus [14] = species: Rattus norvegicus; test: Minimum effective dose is the lowest dose preventing any futher increase in body temperature; assay type: functional; conditions: read-out: MED
In short: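 Antipyretic test, oral dosing; MED defined as the lowest dose preventing any further increase of body temperature.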

Rattus norvegicus [15] = species: Rattus norvegicus; test: Tested for inhibition in the rat paw injected with carrageenan.; assay type: functional; design: concentration or dose not given beside the values
Rattus norvegicus [16] = species: Rattus norvegicus; test: Tested for inhibition in the rat paw not injected with […].; assay type: functional; design: concentration or dose not given beside the values
In short: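 Adjuvant-induced arthritis, female Lewis rats, six per group: M. butyricum in mineral oil (3 mg/mL, 0.1 mL) injected into right hind paw plantar tissue. Daily oral dosing from adjuvant day to day 28, 10 or 5 (mg/kg)/day according to mouse oral LD50 (≥1000 or <1000 mg/kg). Injected and noninjected paw swelling read by mercury-displacement plethysmometry on day 28.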

Rattus norvegicus [17] = test: Percent inhibition of carrageenan paw edema in rat, administered orally at a dose of one tenth of oral lethal dose in mice; assay type: functional
In short: (§4)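 1 h later, 0.1 mL of 1% carrageenan was injected into the right hind-paw plantar tissue. Paw swelling was measured by mercury-displacement plethysmometry 3 h after carrageenan, compared with controls.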

Rattus norvegicus [18] = test: Total score is the sum of scores obtained in the adjuvant arthritis, acute toxicity, carrageenan edema, and prostaglandin synthetase assay; assay type: functional
Rattus norvegicus [19] = species: Rattus norvegicus; test: Average percent inhibition (arthritis score=3) of the swelling of both injected and non injected paw was measured; assay type: functional
In short: (§5)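 Adjuvant arthritis in inbred female Lewis rats, groups of six, acclimatized 2 weeks. Arthritis induced by injecting 0.1 mL M. butyricum in mineral oil (3 mg/mL) into right hind paw plantar tissue. Oral dosing daily from adjuvant day to day 28: 10 (mg/kg)/day if mouse oral LD50 ≥1000 mg/kg, else 5 (mg/kg)/day. Swelling of injected and noninjected paws measured day 28 by mercury-displacement plethysmometry; mean percent inhibition scored 0–3.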

Rattus norvegicus [20] = species: Rattus norvegicus; test: Average percent inhibition (arthritis score=2) of the swelling of both injected and non injected paw was measured;values ranges from: […]-[…]; assay type: functional
[21] = molecular target: T1, Cyclooxygenase (Bos taurus); test: Tested for Prostaglandin Synthetase inhibition in Bovine seminal vesicle microsomes using Beckman liquid scintillation counter at 10 e-5 M; conditions: Microsome
Rattus norvegicus [22] = species: Rattus norvegicus; test: Average percent inhibition (arthritis score) of the swelling of both injected and non injected paw was measured; […]; assay type: functional
Rattus norvegicus [23] = test: Tested for percent inhibition of carrageenan paw edema in rat, administered orally at a dose of one tenth of oral lethal dose in mice; assay type: functional
In short: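 Sprague-Dawley rats fasted 18 h; compound suspended in 0.5% carboxymethylcellulose, given orally 1 h before 0.1 mL of 1% carrageenan suspension injected into the plantar tissue of the right hind paw. Paw swelling measured by mercury-displacement plethysmometry 3 h after carrageenan, treated versus controls. Mouse oral LD50 was from the Litchfield-Wilcoxon method with four mice per dose.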

[24] = Tested for percent inhibition of carrageenan paw edema in rat, administered orally at a dose of one tenth of lethal dose; assay type: organism-based; conditions: in vivo, po; in short: as §4
[25] = Toxic score was measured as lethal dose in orally administered mice;Values ranges from: 500-1000; assay type: toxicity, organism-based; conditions: mouse, in vivo, po; in short: as §2
Rattus norvegicus [26] = species: Rattus norvegicus; test: Average percent inhibition (arthritis score=0) of the swelling of both injected and non injected paw was measured; assay type: functional; in short: as §5
Rattus norvegicus [27] = species: Rattus norvegicus; test: Tested for enhancement in the rat paw injected with carrageenan.; assay type: functional
Rattus norvegicus [28] = species: Rattus norvegicus; test: Tested for enhancement in the rat paw not injected with carrageenan.; assay type: functional
Rattus norvegicus [29] = species: Rattus norvegicus; test: Average percent inhibition of the swelling of both injected and non injected paw was measured; assay type: functional; in short: as §5
Rattus norvegicus [30] = species: Rattus norvegicus; test: Average percent inhibition (arthritis score=1) of the swelling of both injected and non injected paw was measured; […]; assay type: functional
Rattus norvegicus [31] = species: Rattus norvegicus; test: Average percent inhibition (arthritis score)of the swelling of both injected and non injected paw was measured; […]; assay type: functional

Compound: Cc1cc(/N=C(\Nc2nccs2)NC2CCCCC2)c2ccccc2n1 [TIMEGADINE]
- LD50 [1]: > 1000 mg/kg
- LD50 [2]: > 1000 mg/kg
- IC50 [3]: 2500 nM
- inhibition [4]: 100%
- ED50 (Rattus norvegicus [5]): 29.6 mg/kg
- ED50 (Rattus norvegicus [6]): 170 mg/kg
- ED50 (Rattus norvegicus [7]): 26.5 mg/kg
- ED50 (Rattus norvegicus [8]): 68.5 mg/kg
- LD50 [9]: > 1000 mg/kg
- LD50 [10]: 1220 mg/kg
- minimal effective dose (Rattus norvegicus [11]): 3 mg/kg
- minimal effective dose (Rattus norvegicus [12]): 10 mg/kg
- minimal effective dose (Rattus norvegicus [13]): 10 mg/kg
- minimal effective dose (Rattus norvegicus [14]): 12.4 mg/kg
- Inhibition (Rattus norvegicus [15]): 53%
- Inhibition (Rattus norvegicus [16]): 63%
- Inhibition (Rattus norvegicus [17]): 68%
- Total score (Rattus norvegicus [18]): 12
- Inhibition (Rattus norvegicus [19]): >=50%

Compound: Cc1cc(N/C(=N\C2CC2)Nc2nccs2)c2ccccc2n1
- LD50 [2]: 600 mg/kg
- inhibition [4]: 15.8%
- Inhibition (Rattus norvegicus [15]): 53%
- Inhibition (Rattus norvegicus [16]): 30%
- Inhibition (Rattus norvegicus [17]): 65%
- Total score (Rattus norvegicus [18]): 7
- Inhibition (Rattus norvegicus [20]): 49%

Compound: Cc1cc(N/C(=N/C2CCCCC2)NC2NC=CS2)c2ccccc2n1 (stereo unspecified)
- LD50 [2]: > 1000 mg/kg
- inhibition [21]: 12.6%
- Inhibition (Rattus norvegicus [17]): 33%

Compound: Cc1cc(/N=C(\Nc2cc(C)nc3ccccc23)NC2CCCCC2)sn1
- LD50 [2]: > 1000 mg/kg
- inhibition [4]: 83.2%
- LD50 [9]: > 1000 mg/kg
- Inhibition (Rattus norvegicus [15]): 1%
- Inhibition (Rattus norvegicus [16]): 21%
- Inhibition (Rattus norvegicus [17]): 48%
- Total score (Rattus norvegicus [18]): 9
- Inhibition (Rattus norvegicus [22]): 29%

Compound: COc1ccc2c(c1)c(CC(=O)O)c(C)n2C(=O)c1ccc(Cl)cc1 [INDOMETHACIN]
- LD50 [2]: 24.3 mg/kg
- ED50 (Rattus norvegicus [5]): 3.5 mg/kg
- ED50 (Rattus norvegicus [6]): 4.6 mg/kg
- ED50 (Rattus norvegicus [7]): > 6 mg/kg
- ED50 (Rattus norvegicus [8]): 6.5 mg/kg
- LD50 (Rattus norvegicus [23]): 12 mg/kg
- minimal effective dose (Rattus norvegicus [11]): 1 mg/kg
- minimal effective dose (Rattus norvegicus [12]): 2 mg/kg
- minimal effective dose (Rattus norvegicus [13]): < 1 mg/kg
- minimal effective dose (Rattus norvegicus [14]): 1.6 mg/kg

Compound: CCCCCC/N=C(\Nc1nccs1)Nc1cc(C)nc2ccccc12
- inhibition [4]: -23.8%
- LD50 [24]: 8 mg/kg

Compound: CCOc1cc(N/C(=N/C(C)(C)C)Nc2nccs2)c2ccccc2n1
- LD50 [2]: 800 mg/kg
- inhibition [4]: 88.9%
- LD50 [25]: 1000 mg/kg
- Inhibition (Rattus norvegicus [15]): 8%
- Inhibition (Rattus norvegicus [16]): 13%
- Inhibition (Rattus norvegicus [17]): 39%
- Total score (Rattus norvegicus [18]): 6
- Inhibition (Rattus norvegicus [26]): <10%

Compound: Cc1csc(/N=C(\Nc2cc(C)nc3ccccc23)NC2CCCCC2)n1
- LD50 [2]: > 1000 mg/kg
- inhibition [4]: 89.3%
- LD50 [9]: > 1000 mg/kg
- Inhibition (Rattus norvegicus [17]): 38%
- Total score (Rattus norvegicus [18]): 7
- Enhancement (Rattus norvegicus [27]): 15%
- Enhancement (Rattus norvegicus [28]): 23%
- Inhibition (Rattus norvegicus [29]): <10%

Compound: Cc1cc(N/C(=N/C2CCCCCCC2)Nc2nccs2)c2ccccc2n1
- LD50 [2]: > 1000 mg/kg
- inhibition [4]: 55.1%
- LD50 [9]: > 1000 mg/kg
- Inhibition (Rattus norvegicus [15]): 21%
- Inhibition (Rattus norvegicus [17]): 62%
- Total score (Rattus norvegicus [18]): 9
- Enhancement (Rattus norvegicus [28]): 8%
- Inhibition (Rattus norvegicus [30]): 29%

Compound: Cc1cc(N/C(=N/C(C)(C)C)Nc2nnc(C)s2)c2ccccc2n1
- LD50 [2]: > 1000 mg/kg
- inhibition [4]: 33%
- LD50 [9]: > 1000 mg/kg
- Inhibition (Rattus norvegicus [15]): 45%
- Inhibition (Rattus norvegicus [16]): 51%
- Inhibition (Rattus norvegicus [17]): 85%
- Total score (Rattus norvegicus [18]): 9
- Inhibition (Rattus norvegicus [31]): 49%
